Measured values: ChEMBL document CHEMBL1140759, “Synthesis, anti-Toxoplasma gondii and antimicrobial activities of benzaldehyde 4-phenyl-3-thiosemicarbazones and 2-[(phenylmethylene)hydrazono]-4-oxo-3-phenyl-5-thiazolidineacetic acids” (Bioorg Med Chem, 2008)
Converted amounts (≈) assume the structure as drawn.

Columns and labels:
Toxoplasma gondii [1] = assay: Antiparasitic activity against Toxoplasma gondii infected african green monkey Vero cells at 5 mM assessed as infected cells; format: functional
Method in brief: (§1)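 Vero cells were infected with RH-strain tachyzoites (5:1 parasite:cell) for 1 h, washed with PBS, and grown 24 h at 37 °C in medium 199 with 5% FCS. Compound was then added for 24 h. Cells were fixed with Bouin's, stained with Giemsa, and at least 400 cells were counted by light microscopy for the percentage infected. Hydroxyurea and sulfadiazine served as references.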

[2] = test system: Mycolicibacterium smegmatis; assay: Antimicrobial activity against Mycobacterium smegmatis at 300 ug/disc; format: functional; details: read-out: IZ
Method in brief: (§2)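 Disc diffusion on agar plates inoculated with a standardized microbial suspension, with paper discs carrying known compound amounts. DMSO-only discs served as negative controls, and chloramphenicol, rifampicin (bacteria) or nistatin (fungi) as references. The read-out is the mean inhibition zone diameter in mm. Each run was done three times and repeated if results differed.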

Candida [3] = assay: Antimicrobial activity against Candida sp. IMUR1224 at 300 ug/disc; format: functional; details: read-out: IZ; method in brief: as §2
Micrococcus luteus = assay: Antimicrobial activity against Micrococcus luteus at 300 ug/disc; format: functional; details: read-out: IZ; method in brief: as §2
[4] = test system: Mycobacterium tuberculosis; assay: Antimicrobial activity against Mycobacterium tuberculosis; format: functional
Vero = assay: Inhibition of uninfected african green monkey Vero cells; format: cell-based; details: Chlorocebus sabaeus
[5] = test system: Mycobacterium tuberculosis; assay: Antimicrobial activity against Mycobacterium tuberculosis at 300 ug/disc; format: functional; details: read-out: IZ
Method in brief: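 Agar disc diffusion: paper discs loaded with compound placed on agar plates seeded with a standardised microbial suspension. DMSO-only discs served as negative control. Chloramphenicol and rifampicin (bacteria) or nistatin (fungi) gave reference zones. Read-out was mean zone of inhibition diameter (mm). Each experiment was run three times and repeated if results differed.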

Toxoplasma gondii [6] = assay: Antiparasitic activity against Toxoplasma gondii infected african green monkey Vero cells at 8 mM assessed as infected cells; format: functional; method in brief: as §1
Toxoplasma gondii [7] = assay: Antiparasitic activity against Toxoplasma gondii infected african green monkey Vero cells at 0.1 mM assessed as infected cells; format: functional; method in brief: as §1
Candida [8] = assay: Antimicrobial activity against Candida sp. IMUR720 at 300 ug/disc; format: functional; details: read-out: IZ; method in brief: as §2
Bacillus subtilis = assay: Antimicrobial activity against Bacillus subtilis at 300 ug/disc; format: functional; details: read-out: IZ; method in brief: as §2
Klebsiella pneumoniae = assay: Antimicrobial activity against Klebsiella pneumoniae at 300 ug/disc; format: functional; details: read-out: IZ; method in brief: as §2
Candida [9] = assay: Antimicrobial activity against Candida sp. IMUR4249 at 300 ug/disc; format: functional; details: read-out: IZ; method in brief: as §2
Toxoplasma gondii [10] = assay: Inhibition of intracellular parasite Toxoplasma gondii; format: functional, organism-based
Method in brief: (§3)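 Infected Vero cultures were exposed to compound at 0.01–30 mM for 24 h, in triplicate per assay. IC50 for infected cells and intracellular parasites was derived by non-linear regression, using trypan blue exclusion.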

Enterococcus faecalis = assay: Antimicrobial activity against Streptococcus faecalis at 300 ug/disc; format: functional; details: read-out: IZ; method in brief: as §2
Escherichia coli = assay: Antimicrobial activity against Escherichia coli at 300 ug/disc; format: functional; details: read-out: IZ; method in brief: as §2
Saccharomyces cerevisiae = assay: Antimicrobial activity against Saccharomyces cerevisiae at 300 ug/disc; format: functional; details: read-out: IZ; method in brief: as §2
Toxoplasma gondii [11] = assay: Antiparasitic activity against Toxoplasma gondii infected african green monkey Vero cells at 2 mM assessed as infected cells; format: functional; method in brief: as §1
Mycolicibacterium phlei = assay: Antimicrobial activity against Mycobacterium phlei at 300 ug/disc; format: functional; details: read-out: IZ; method in brief: as §2
Toxoplasma gondii [12] = assay: Antiparasitic activity against Toxoplasma gondii infected african green monkey Vero cells at 20 mM assessed as infected cells; format: functional; method in brief: as §1
Staphylococcus aureus = assay: Antimicrobial activity against Staphylococcus aureus at 300 ug/disc; format: functional; details: read-out: IZ; method in brief: as §2
Candida albicans = assay: Antimicrobial activity against Candida albicans at 300 ug/disc; format: functional; details: read-out: IZ; method in brief: as §2
Toxoplasma gondii [13] = assay: Inhibition of Toxoplasma gondii infected in african green monkey Vero cells; format: functional, organism-based; method in brief: as §3
Candida [14] = assay: Antimicrobial activity against Candida sp. IMUR4249; format: functional
Method in brief: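 Tube dilution MIC, run on compounds with a disc-diffusion zone of at least 18 mm. The DMSO stock (1 mg/mL) was serially diluted to 10–220 µg/mL final in medium, and strains were inoculated at 10^8/mL. Media were tryptic soy or nutrient agar for bacteria and Sabouraud liquid for fungi, incubated 24–48 h at 37 °C (bacteria) or 30 °C (fungi). MIC is the lowest concentration giving clear tubes.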

Row | SMILES | Activity (Toxoplasma gondii [1]) | zone of inhibition at 300 µg/disc [2] | zone of inhibition at 300 µg/disc (Candida [3]) | zone of inhibition at 300 µg/disc (Micrococcus luteus) | IC50 (Vero) | zone of inhibition at 300 µg/disc [5] | Activity (Toxoplasma gondii [6]) | Activity (Toxoplasma gondii [7]) | zone of inhibition at 300 µg/disc (Candida [8]) | zone of inhibition at 300 µg/disc (Bacillus subtilis) | zone of inhibition at 300 µg/disc (Klebsiella pneumoniae) | zone of inhibition at 300 µg/disc (Candida [9]) | IC50 (Toxoplasma gondii [10]) | zone of inhibition at 300 µg/disc (Enterococcus faecalis) | zone of inhibition at 300 µg/disc (Escherichia coli) | zone of inhibition at 300 µg/disc (Saccharomyces cerevisiae) | Activity (Toxoplasma gondii [11]) | zone of inhibition at 300 µg/disc (Mycolicibacterium phlei) | Activity (Toxoplasma gondii [12]) | zone of inhibition at 300 µg/disc (Staphylococcus aureus) | other results
1 | O=C(O)CC1S/C(=N\N=C\c2ccc(Cl)cc2Cl)N(c2ccccc2)C1=O (centres undefined) | 19.05% | 16 mm | < 7 mm | 20 mm | 2000 µM | 22 mm | 0% | 63.23% | < 7 mm | 17 mm | < 7 mm | 14 mm | 1000 µM | 15 mm | < 7 mm | < 7 mm | 18.08% | 12 mm | 0% | 10 mm | MBC [4]: 60 µg/mL (≈ 142 µM); MIC [4]: 70 µg/mL (≈ 166 µM); zone of inhibition at 300 µg/disc (Candida albicans): 7 mm; IC50 (Toxoplasma gondii [13]): 1500 µM
2 | O=C(O)CC1S/C(=N\N=C\c2ccc(F)cc2)N(c2ccccc2)C1=O (centres undefined) | 0% | 12 mm | < 7 mm | 15 mm | 2000 µM | 14 mm | 0% | 21.7% | < 7 mm | 14 mm | < 7 mm | 22 mm | 50 µM | 16 mm | < 7 mm | < 7 mm | 10.2% | 7 mm | 0% | < 7 mm | MFC (Candida [14]): 70 µg/mL (≈ 188 µM); MIC (Candida [14]): 80 µg/mL (≈ 215 µM); zone of inhibition at 300 µg/disc (Candida albicans): 8 mm; IC50 (Toxoplasma gondii [13]): 50 µM
3 | COc1cccc(/C=N/N=C2\SC(CC(=O)O)C(=O)N2c2ccccc2)c1 (centres undefined) | 7.3% | < 7 mm | < 7 mm | 22 mm | 5000 µM | < 7 mm | 4.16% | 34.16% | < 7 mm | 9 mm | < 7 mm | 18 mm | 100 µM | 11 mm | < 7 mm | < 7 mm | 28.71% | < 7 mm | 0% | 14 mm | MFC (Candida [14]): 70 µg/mL (≈ 183 µM); MIC (Candida [14]): 80 µg/mL (≈ 209 µM); zone of inhibition at 300 µg/disc (Candida albicans): < 7 mm; IC50 (Toxoplasma gondii [13]): 3000 µM
4 | O=C(O)CC1S/C(=N\N=C\c2ccccc2F)N(c2ccccc2)C1=O (centres undefined) | 0% | 13 mm | < 7 mm | 25 mm | 2000 µM | 14 mm | 0% | 70.79% | < 7 mm | 15 mm | < 7 mm | 20 mm | 1000 µM | 16 mm | < 7 mm | < 7 mm | 16.14% | 7 mm | 0% | < 7 mm | MFC (Candida [14]): 70 µg/mL (≈ 188 µM); MIC (Candida [14]): 80 µg/mL (≈ 215 µM); zone of inhibition at 300 µg/disc (Candida albicans): 7 mm; IC50 (Toxoplasma gondii [13]): 2000 µM
5 | O=C(O)CC1S/C(=N\N=C\c2ccc(Cl)cc2)N(c2ccccc2)C1=O (centres undefined) | 0% | 15 mm | < 7 mm | 21 mm | 2000 µM | 17 mm | 0% | 68.15% | < 7 mm | 13 mm | < 7 mm | 20 mm | 500 µM | 15 mm | < 7 mm | < 7 mm | 35.3% | 12 mm | 0% | < 7 mm | MFC (Candida [14]): 140 µg/mL (≈ 361 µM); MIC (Candida [14]): 150 µg/mL (≈ 387 µM); zone of inhibition at 300 µg/disc (Candida albicans): 8 mm; IC50 (Toxoplasma gondii [13]): 1500 µM
6 | COc1ccc(/C=N/N=C2\SC(CC(=O)O)C(=O)N2c2ccccc2)c(OC)c1 (centres undefined) | 0% | < 7 mm | < 7 mm | 15 mm | 5000 µM | < 7 mm | 0% | 66.36% | < 7 mm | < 7 mm | < 7 mm | 20 mm | 500 µM | < 7 mm | < 7 mm | 12 mm | 39.5% | < 7 mm | 0% | < 7 mm | MFC (Candida [14]): 70 µg/mL (≈ 169 µM); MIC (Candida [14]): 80 µg/mL (≈ 193 µM); zone of inhibition at 300 µg/disc (Candida albicans): 13 mm; IC50 (Toxoplasma gondii [13]): 2000 µM
